This is a sample that favours compounds with a hit; in the whole collection about 2.1% have one here.
UCH37 inh – inhibitors of human UCH37 deubiquitinase, primary screen, biochemical, Ub-AMC cleavage, fluorescence. purified proteasome/UCH37. inhibition, % (test concentration not listed). 330,000 compounds, 0.33% hits. AID 588478, 2011;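 active = mean inhibition over replicate wells above about 20%, limit read from the data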
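Material: Human UCH37 enzyme supplied as purified proteasome complex | Schedule: 30 min preincubation with enzyme, 25 min cleavage at room temperature | Detection: AMC fluorescence 355/460 nm | Measure: % inhibition of Ub-AMC cleavage fluorescence | Controls: Wells without proteasome as full block, compound-free enzyme plus substrate as uninhibited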
HKDC1 inh – HKDC1 hexokinase inhibitors, primary screen, biochemical, fluorescence, uHTS; Q2TB90; recombinant HKDC1, G6PDH/diaphorase resazurin coupled fluorescence; inhibition, % at 20 µM; 340,000 compounds, 0.16% hits;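 active = inhibition above about 35% when tested at 20 µM, limit read from the data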
Target sequence (Q2TB90 whole entry, looked up): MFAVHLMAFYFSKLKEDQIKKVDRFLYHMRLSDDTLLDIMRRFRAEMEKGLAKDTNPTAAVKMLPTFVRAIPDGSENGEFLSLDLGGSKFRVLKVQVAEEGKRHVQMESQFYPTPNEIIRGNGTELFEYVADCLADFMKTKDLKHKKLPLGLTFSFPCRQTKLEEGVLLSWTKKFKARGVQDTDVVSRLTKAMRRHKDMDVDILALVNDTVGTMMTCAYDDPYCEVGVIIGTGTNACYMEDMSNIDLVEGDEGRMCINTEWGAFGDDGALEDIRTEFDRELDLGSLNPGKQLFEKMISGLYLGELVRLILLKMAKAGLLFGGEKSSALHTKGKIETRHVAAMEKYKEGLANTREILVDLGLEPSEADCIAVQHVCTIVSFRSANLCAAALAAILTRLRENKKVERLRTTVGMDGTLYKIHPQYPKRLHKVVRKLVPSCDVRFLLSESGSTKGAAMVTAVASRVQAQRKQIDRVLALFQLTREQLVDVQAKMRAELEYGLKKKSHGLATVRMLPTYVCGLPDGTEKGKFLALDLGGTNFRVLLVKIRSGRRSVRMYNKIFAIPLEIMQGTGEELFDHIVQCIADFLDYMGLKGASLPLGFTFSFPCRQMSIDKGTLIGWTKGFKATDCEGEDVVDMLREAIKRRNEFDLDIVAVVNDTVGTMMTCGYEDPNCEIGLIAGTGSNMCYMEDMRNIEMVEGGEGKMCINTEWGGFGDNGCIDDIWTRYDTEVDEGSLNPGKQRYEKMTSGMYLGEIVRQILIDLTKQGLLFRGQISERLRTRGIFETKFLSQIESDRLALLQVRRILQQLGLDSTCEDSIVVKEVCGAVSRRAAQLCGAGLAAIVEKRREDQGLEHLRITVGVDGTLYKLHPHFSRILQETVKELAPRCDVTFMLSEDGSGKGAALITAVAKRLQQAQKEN
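Test system: Recombinant HKDC1 (HK5) hexokinase enzyme, produced in-house | Input: HKDC1 at 5 µg/mL | Buffer or medium: Tris pH 8.0 buffer with MgCl2, Tween-20, BSA, BME | Schedule: 90 min reaction incubation at room temperature, dark | Technique: Resazurin-to-resorufin fluorescence via G6PDH and diaphorase coupling, 525/613 nm | Controls: DMSO wells with and without enzyme mix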
B2AR ag – beta2AR agonists driving receptor internalization, primary screen, cell-based, FAP fluorogen, flow cytometry; Beta-2 adrenergic receptor (Homo sapiens), P07550; Am2.2-beta2AR cells; response, % (concentration not given with the values); 340,000 compounds, 0.43% hits; AID 504454, 2011;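 active = response above a set limit, near 3 SD of response in nonfluorescent compounds, cut at about 42% in these data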
aDG glyco act – activators of alpha-DG glycosylation, primary screen, uHTS, Pro5-aDG cells, AlphaScreen. 360,000 compounds, 0.22% hits. alpha-DG glycosylation AlphaScreen (IIH6); 0% Pro5, 100% B10-LARGE cell signal. activation, % at 10 µM;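 active = activation of at least 8% versus controls, or a plate z-score of at least 8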;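 also: Pro5 are CHO cells carrying HIG-tagged alpha-DG that lacks glycosylation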
H9c2 protect – cardioprotection against H2O2-induced cell death, primary screen, uHTS, H9c2 cells, ATPLite luminescence | protection from H2O2 cell death, % at 20 µM | 360,000 compounds, 0.63% hits | H9c2 cardiomyocytes, H2O2 injury protection, 2 h;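 active = compounds giving at least 50% protection of heart cells from peroxide-induced death in the single-dose screen, raw or plate-pattern-corrected value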
PfGluPho inh – PfG6PD enzyme inhibitors, primary screen, biochemical, fluorescence intensity, uHTS | glucose-6-phosphate dehydrogenase-6-phosphogluconolactonase (Plasmodium falciparum 3D7) | PfGluPho enzyme, NADPH resazurin-diaphorase fluorescence | inhibition, % at 20 µM | 350,000 compounds, 0.78% hits;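 active = inhibition reaching at least a set limit at 20 µM in the primary screen, cut at about 59% in these data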
Numbers stand for hits; - = inactive; . = no result given.

SMILES	UCH37 inh	HKDC1 inh	B2AR ag	aDG glyco act	H9c2 protect	PfGluPho inh
O=C(NCc1ccccc1)C(=NO)c1ccccc1	-	.	.	.	.	.
CC(=O)c1ccccc1OCCCN1CCCCC1	-	-	-	-	53	-
COc1ccc(-c2cc(C(=O)N(C)Cc3nc4ccccc4c(=O)[nH]3)c3ccccc3n2)cc1OC	-	-	-	-	66	-
O=C(CSc1ncnc2c1nnn2-c1ccc(F)cc1)NCC1CCCO1 (stereo not given)	-	-	-	-	-	-
CCOC(=O)C1(CCC(C)=NNC(N)=O)CC(C)(C)OC1=O (stereo not given)	-	.	.	.	.	.
Cc1nn(-c2ccccc2)c(C)c1-c1cc(C(=O)N/N=C/c2ccc(O)cc2)[nH]n1	.	-	-	-	56	-
COC(=O)c1ccc(CON=Cc2ccccc2OC)cc1	-	.	.	.	.	.
C[C@@H](C(=O)Nc1nc(-c2ccccn2)cs1)N1C(=O)C2CCCCC2C1=O (stereo not given in full)	-	-	-	-	95	-
Cc1sc2nc(CSCC(=O)Nc3c(F)cccc3F)[nH]c(=O)c2c1C	-	-	-	-	-	-
CCOC(=O)C1CCN(c2cc3c(cc2NC(=O)c2ccccc2F)n(C)c(=O)n3C)CC1	-	-	-	-	-	-
CN(Cc1ccccc1)CC(O)COc1ccc(CNCc2cccnc2)cc1 (stereo not given)	.	-	-	-	-	-
COc1cc(/C=N/NC(=O)c2cc(-c3ccc4c(c3)OCO4)n[nH]2)ccc1O	.	-	-	-	74	-
O=[N+]([O-])c1ccc2nc(-c3cccnc3)[nH]c2c1	-	-	-	-	-	-
Cc1cccc(NC(=O)c2nc[nH]c2C(=O)NCCCNC(=O)c2[nH]cnc2C(=O)Nc2cccc(C)c2)c1	.	-	-	-	61.8	-
COc1ccc(C=NNC(=O)c2nnn(-c3nonc3N)c2CN(C)c2ccccc2)cc1	-	.	.	.	.	.
CCOc1cc(/C=C2\COc3ccccc3C2=O)cc(Br)c1OCC(=O)N(C)C	-	-	55	-	-	-
O=[N+]([O-])c1ccc(NN=Cc2ccc[nH]2)cc1	-	.	.	.	.	.
C#CCOCCOCCOCCNc1nc(N2CCN(C(=O)Cn3cc(CCCCN)nn3)CC2)nc(N2CCN(C(=O)Cn3cc(CC(C)O)nn3)CC2)n1 (stereo not given)	-	-	-	-	-	-
COc1cc(NC(=O)COC(=O)CON=C(C)c2ccc3c(c2)OCO3)cc(OC)c1OC	-	.	.	.	.	.
CCCCCC(=O)N/N=C(\C)c1ccccn1	.	-	-	-	61.2	-
CCCn1nc(C(=O)Nc2nc(-c3ccccn3)cs2)c2ccccc2c1=O	-	-	-	-	86	-
CS(=O)(=O)c1cc([N+](=O)[O-])c(Sc2nc3ccccc3[nH]2)c([N+](=O)[O-])c1	-	-	63	-	-	-
CCN(C[C@H]1N[C@@](C)(C(=O)OC)[C@H]2C(=O)N(Cc3ccccc3)C(=O)[C@@H]12)C(=O)COC	-	-	-	-	-	-
C=CCn1c(CNc2ccc(C)cc2)nnc1SCC(=O)N/N=C/c1ccc(O)cc1O	.	-	-	-	68	-
COc1cc(C(=O)NN=Cc2ccc(OC(=O)c3ccccc3Cl)c(OC)c2)ccc1O	-	.	.	.	.	.
SMILES	UCH37 inh	HKDC1 inh	B2AR ag	aDG glyco act	H9c2 protect	PfGluPho inh
CCN(CC)c1ccc2cc(C(C)=O)c(=O)oc2c1	-	-	-	-	-	-
COCc1c(C(=O)NN=C(C)c2ccncc2)nnn1-c1nonc1N	-	.	.	.	.	.
CC(C)(C)NCC(O)COc1ccccc1C(=O)CCc1ccccc1 (stereo not given)	-	-	-	2.5	-	-
COc1ccccc1NC(=O)c1cc2ccccc2oc1=NO	-	.	.	.	.	.
CN(C)c1ccc(N=Cc2ccco2)cc1	-	-	-	-	-	60
CCOc1ccc(-n2c(Cc3cc(=O)[nH]c(=O)[nH]3)nnc2SCC(=O)NC2CCCC2)cc1	-	-	-	-	-	-
CCOC(=O)CS(=O)(=O)c1nc(-c2ccccc2)cc(C(F)(F)F)n1	-	-	109	-	-	-
COc1ccc(N2CCN(c3ncnc4c3[nH]c3ccccc34)CC2)cc1	-	-	-	6.2	-	-
CCOC(=O)C(=O)Nc1cccc(C(=O)OCC)c1	-	-	64	-	-	-
COCCN=c1scc(-c2cc(OC)c(OC)c(OC)c2)n1N=Cc1c(C)[nH]c2ccccc12	-	.	.	.	.	.
Cc1cc(C)nc(SCc2ccc(C(=O)N/N=C/c3ccccn3)cc2)n1	.	-	-	-	69	-
O=[N+]([O-])c1ccc(NC(=S)NC(=NCS(=O)(=O)c2ccccc2)c2ccccc2)cc1	-	.	.	.	.	.
Cc1cc(C)n2nc(SCC(=O)NN=Cc3ccc(F)cc3)nc2n1	-	.	.	.	.	.
CN(C)c1ccc(C=NN(CCC(=O)NC(C)(C)C)C2=NS(=O)(=O)c3ccccc32)cc1	-	.	.	.	.	.
O=[N+]([O-])c1ccc(N2CCN(C(=S)c3cccc([N+](=O)[O-])c3)CC2)cc1	-	-	-	-	-	68.2
CN(C)S(=O)(=O)c1ccc2c(c1)C(=NO)c1cc(S(=O)(=O)N(C)C)ccc1-2	-	-	-	-	-	-
CCN(CC)c1ccc(N=Cc2ccc([N+](=O)[O-])o2)cc1	-	-	-	-	-	69.3
O=C1N[C@H](Cc2ccccc2)COC(=O)[C@@H](Cc2ccc(F)cc2)C/C=C\C[C@H]1CC(=O)N(CCO)Cc1ccccc1	-	-	-	-	58	-
COc1ccc(S(=O)(=O)N2CCOCC2)cc1NC(=O)c1cccc2c(=O)c(C)c(-c3ccccc3)oc12	-	-	-	-	71	-
NC(=O)c1c(NC(=O)Cn2nc(C(=O)O)c3ccccc3c2=O)sc2c1CCC2	-	-	-	-	54.3	-
CCOC(=O)c1cc(-c2ccc(/C=C3/C(=O)NC(=O)C(C#N)=C3C)o2)ccc1Cl	22	-	-	-	-	-
O=C(NN=Cc1cc(Br)c(Br)o1)c1cccnc1	-	.	.	.	.	.
CN(C)C=Nc1nc2ncc(-c3ccc(Cl)cc3)c(N=CN(C)C)n2n1	-	.	.	.	.	.
CCCCCCC1C(=NO)CCC1C(=O)OC (stereo not given)	-	.	.	.	.	.
c1ccc(Cn2nnnc2C(c2cccnc2)N2CCN(C3CCCCC3)CC2)cc1 (stereo not given)	-	-	-	-	79.1	-
SMILES	UCH37 inh	HKDC1 inh	B2AR ag	aDG glyco act	H9c2 protect	PfGluPho inh
CC(=NNc1cc(C)nc(-c2ccccc2)n1)c1cccc([N+](=O)[O-])c1	-	.	.	.	.	.
COc1cccc(C2CC(=O)N3CN(c4ccccc4F)CSC3=C2C#N)c1 (stereo not given)	-	-	-	-	-	83.2
O=C(CNC(=O)c1cccc(F)c1)N/N=C/c1cc(Br)ccc1OC(=O)/C=C/c1ccco1	.	-	-	-	57	-
C#CCOCCOCCOCCNc1nc(N2CCN(C(=O)CCCCCCCCCCNC(=O)[C@H](CCCCN)n3cc(C[C@@H](C)CC)nn3)CC2)nc(N2CCN(C(=O)CCCCCCCCCCNC(=O)[C@@H]([C@H](C)O)n3cc(C)nn3)CC2)n1	-	-	77	-	-	-
CCOc1ccc(Nc2c3ccccc3nc3ccccc23)cc1	-	-	52	-	-	-
O=C(CC=NOCc1c(Cl)cccc1Cl)c1cnc(-c2ccccc2)s1	-	.	.	.	.	.
O=c1[nH]cc(N=Cc2cc(Cl)cc(Cl)c2O)c(=O)[nH]1	-	-	-	-	49	-
